Measurements pooled from the literature.
BRD9: Bromodomain-containing protein 9 (BRD9, Homo sapiens, UniProt Q9H8M2)

NC/C(=C\F)COc1cccc(Cn2c(=S)[nH]c(=O)c3[nH]cnc32)c1 — inhibition (Histamine H3 receptor (HRH3, Homo sapiens, UniProt Q9Y5N1); ligand displacement, radioligand; 10 µM): < 50%
C1=C/COCc2cc(ccc2OCCN2CCCC2)Nc2nccc(n2)-c2cccc(c2)COC/1 — remaining binding (Activin receptor type-2A (ACVR2A, Homo sapiens, UniProt P27037); binding; 0.1 µM): 83%
CCCCC(=O)Nc1ccc(-c2ccc3ncn(CCC)c(=O)c3c2)cn1 — remaining binding (Bone morphogenetic protein receptor type-1A (BMPR1A, Homo sapiens, UniProt P36894); binding, competition with immobilised ligand; 0.5 µM): 84%
CCN(C)Cc1c(OC)cc(-c2cc(C(C)=O)n3ccccc23)cc1OC — ΔTm (BRD9; thermal stability, DSF; 200 µM): 15.5 °C
Cc1cc(O)c(-c2ccc([C@@H](C)CN(C)C)cc2)c2c1[nH]c(=O)c1sccc12 — inhibition (G protein-coupled receptor kinase 5 (GRK5, Homo sapiens, UniProt P34947); enzyme activity, inhibitor; 0.1 µM): -6.65%
CCC(=O)c1cc(-c2cc(OC)c(Cn3ccnc3)cc2OC)c2ccccn12 — ΔTm (BRD9; thermal stability, DSF; 200 µM): 9.5 °C
Cc1ncc(-c2cc3cc(-c4c(C)ccc(O)c4C)cnc3[nH]2)cn1 — inhibition (Membrane-associated tyrosine- and threonine-specific cdc2-inhibitory kinase (PKMYT1, Homo sapiens, UniProt Q99640); cell-free assay, TR-FRET; 10 µM): 101%
COc1ccc2oc(-c3ccc4nc(N)oc4c3)c/c(=N\c3ccccc3NC(=O)CCN)c2c1 — remaining binding (Serine/threonine-protein kinase 35 (STK35, Homo sapiens, UniProt Q8TDR2); binding; 1 µM): 104%
CCN1/C(=C/C(C)=O)Sc2ccc(F)cc21 — inhibition (D(1B) dopamine receptor (DRD5, Homo sapiens, UniProt P21918); ligand displacement, radioligand; 10 µM): 2.77%
COc1cc(-c2cc(C(C)=O)n3ccccc23)cc(OC)c1CN1CC(O)C1 — ΔTm (BRD9; thermal stability, DSF; 200 µM): 14.8 °C
